Test [1] can be described thus: inhibitors of TNFa-induced NFkB p65 translocation, primary screen, imaging, HUVEC, MLSMR starter and 10KST1 sets (AID 438;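 active means inhibition above 20% together with a positive visual image hit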;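 further: compound added about 3h40 before a 20 min TNFalpha stimulation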;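 on inhibition: signal is the nuclear over cytoplasmic p65 intensity ratio per well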). The following applies: HUVEC TNFa-induced p65 nuclear translocation; cell count: measured here: nuclei count (cytotoxicity indicator), at 2.08 µM; inhibition: at 2 µM, stronger effect = higher value, 0% TNFa-plus-vehicle, 100% no-TNFa wells.
Test [2] in a line: endothelial E-selectin expression blockers – imaging, HUVEC, immunofluorescence, MLSMR starter and 10KST1 sets, primary screen (AID 487;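 active means visually confirmed hit in the image check and inhibition above 20%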;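 on inhibition: signal is fraction of cell area covered by stained E-selectin grains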;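 on nuclei count: 100% = median nuclei count of all wells on the same plate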). To be noted: HUVEC TNFalpha-induced E-selectin immunofluorescence imaging, at 2 µM; inhibition: stronger effect = higher value; nuclei count: measured here: cell number, toxicity.
A short description of test [3]: Primary imaging screen for DUSP6 inhibitors that restore phospho-Erk in transfected HeLa cells, chemical complementation (AID 609;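 active means compounds giving at least 50% inhibition in the cell-based MKP-3 phosphatase rescue imaging test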;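 on inhibition: phospho-Erk level distribution per well compared with pooled transfected vehicle control wells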). To be noted: HeLa MKP-3 transfected, phospho-Erk imaging KS statistic, at 10 µM, cells stimulated with TPA for 15 min.
Test [4] concerns the target Dual specificity protein phosphatase 6 (Homo sapiens) (UniProt Q16828). The description is as above. To be noted: HeLa MKP-3 transfected, phospho-Erk imaging KS statistic; at 10 µM; stronger effect = higher value; cells stimulated with TPA for 15 min.
The target in test [5] is Voltage-gated potassium channel subunit beta-2 (Rattus norvegicus) (UniProt P62483). As to the kind of experiment: inhibitors of rat Kvbeta2 reductase activity – biochemical, NADPH fluorescence, primary screen (AID 622).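 Further: slope of raw intensity against log time taken from 70 to 1610 s.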 The following applies: recombinant KvBeta, 4-cyanobenzaldehyde reduction, at 10 µM, stronger effect = higher value.
Chain of Voltage-gated potassium channel subunit beta-2 (Rattus norvegicus) (P62483 whole entry, looked up): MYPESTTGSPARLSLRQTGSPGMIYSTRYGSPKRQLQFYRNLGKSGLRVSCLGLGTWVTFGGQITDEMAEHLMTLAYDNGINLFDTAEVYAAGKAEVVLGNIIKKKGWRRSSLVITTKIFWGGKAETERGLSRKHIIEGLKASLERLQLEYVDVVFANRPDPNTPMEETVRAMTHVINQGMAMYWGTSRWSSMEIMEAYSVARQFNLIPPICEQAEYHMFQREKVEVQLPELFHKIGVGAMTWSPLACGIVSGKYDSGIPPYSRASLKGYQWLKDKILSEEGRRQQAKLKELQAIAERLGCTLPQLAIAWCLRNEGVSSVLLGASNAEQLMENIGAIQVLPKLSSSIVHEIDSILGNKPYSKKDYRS
Test [6] shares this target. As to the kind of experiment: enhancers of rat Kvbeta2 NADPH turnover – biochemical, NADPH fluorescence, primary screen (AID 623;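 active means NADPH fluorescence slope more negative than the mean of all samples by about 3 SD, 99.7% confidence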;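 further: fluorescence intensity change per second fitted from 20 to 320 s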). The following applies: Recombinant KvBeta, NADPH fluorescence decrease slope, 10 min; at 10 µM; stronger effect = lower value.
In test [7] the target is Muscarinic acetylcholine receptor M4 (Homo sapiens) (UniProt P08173). Kind of test: M4-linked GIRK flux change, two-sided – cell-based, HEK293 M4/GIRK, thallium flux, BTC-AM, M4 allosteric agonist project, primary screen (AID 625;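 active means fluorescence slope after compound addition differing from the mean of all tested samples at 99.7% confidence, mostly higher but some lower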;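 further: thallium influx through GIRK channels coupled to M4 in HEK293 cells with BTC-AM dye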). The following applies: at 10 µM, actives lie on both sides. Put shortly: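 Material: M4/GIRK1/GIRK2 stable HEK293 cell line. Medium: pH 7.3 thallium assay buffer. Dosing: single compound concentration, 10 µM final. Schedule: 1 h dye loading, 2 min kinetic read. Measured by: kinetic fluorescence with BTC-AM dye. Read-out: post-addition slope, 15–24 s, of baseline-normalized fluorescence. Benchmarks: carbachol and DMSO controls.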
Chain of Muscarinic acetylcholine receptor M4 (Homo sapiens) (P08173 whole entry, looked up): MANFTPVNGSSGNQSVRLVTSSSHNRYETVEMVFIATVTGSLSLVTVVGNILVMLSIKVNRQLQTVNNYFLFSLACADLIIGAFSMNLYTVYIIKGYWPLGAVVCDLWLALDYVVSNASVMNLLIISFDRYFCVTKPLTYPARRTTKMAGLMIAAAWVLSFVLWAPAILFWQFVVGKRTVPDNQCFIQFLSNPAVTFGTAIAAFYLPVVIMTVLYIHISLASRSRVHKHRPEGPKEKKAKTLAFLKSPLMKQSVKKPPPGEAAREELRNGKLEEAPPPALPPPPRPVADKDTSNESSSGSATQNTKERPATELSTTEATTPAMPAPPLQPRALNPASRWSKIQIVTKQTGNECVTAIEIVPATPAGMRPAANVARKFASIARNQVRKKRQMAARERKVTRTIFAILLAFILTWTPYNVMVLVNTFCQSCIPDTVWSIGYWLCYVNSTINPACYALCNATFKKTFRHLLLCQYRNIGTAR

Test [8] is described as follows: inhibitors of larval lipid processing in zebrafish, primary screen, whole organism, PED6 fluorescence, gall bladder and intestine (AID 686;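 active means a full or partial loss of lipid-probe fluorescence in the fish gall bladder, intestine or both, judged by eye; inactive means no fluorescence loss, or compound toxic to the fish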;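 further: larvae 5 to 7 days old with five fish per well; signal comes from phospholipase A2 cleavage of quenched PED6 carried via bile; overnight exposure to compound and PED6 before scoring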). The following applies: Zebrafish larvae PED6 lipid processing, fluorescence scoring; screened at 20 µM (by protocol). Put shortly:
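System: live zebrafish larvae aged 5-7 days, whole organism; measure: graded gall bladder and intestinal fluorescence inhibition per well; incubation: overnight exposure; reagent: ingested quenched lipid PED6 at 100 nM; signal: By-eye fluorescence microscopy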

Test [9] is described as follows: loss of swimming-algae plug formation – whole organism, Chlamydomonas reinhardtii, WT vs cilia-less mutant, absorbance, 96-well, primary screen (AID 463189;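 active means inhibition at or above 50% relative to wild type and mutant plate controls; inactive means inhibition below 50%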;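 further: 0% = wild type cc124 cells in DMSO and 100% = ciliumless bld1 mutant cells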). To be noted: Chlamydomonas reinhardtii gravitaxis, OD600 absorbance, 2 days; at 10 µM; stronger effect = higher value.
Where [10] appears, read: measured here: cell density z-score.
The mark [11] stands for this setting: measured here: nuclear c-Myc green intensity z-score.
Where [12] appears, read: measured here: nuclear pErk red intensity z-score, stronger effect = higher value.

Molecules are shown by their SMILES. Calls of active or inactive are those of the source.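 How the source made its calls, unless noted: active means fluorescence slope higher than the sample average by over 3 SD (cut at about -0.22 in these data, passing the limit was not always enough); inactive means the rest.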

Chain of Dual specificity protein phosphatase 6 (Homo sapiens) (Q16828 whole entry, looked up): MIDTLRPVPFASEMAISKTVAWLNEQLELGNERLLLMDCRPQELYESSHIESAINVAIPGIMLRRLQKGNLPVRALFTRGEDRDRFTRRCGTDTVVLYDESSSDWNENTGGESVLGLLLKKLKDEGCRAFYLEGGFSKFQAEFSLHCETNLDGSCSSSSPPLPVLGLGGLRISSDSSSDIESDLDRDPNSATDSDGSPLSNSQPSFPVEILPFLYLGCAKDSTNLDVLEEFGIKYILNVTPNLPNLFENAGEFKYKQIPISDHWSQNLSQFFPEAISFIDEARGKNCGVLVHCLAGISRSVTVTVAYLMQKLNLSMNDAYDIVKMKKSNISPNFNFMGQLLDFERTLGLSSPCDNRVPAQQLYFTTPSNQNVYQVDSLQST

`Cc1nnc2n(-c3ccccc3)c(=O)c3c4c(sc3n12)COC(C)(C)C4`: the cell count in test [1] was determined as 526. The inhibition – broadly, the change of the read-out against control, counted positive when it falls – in [1] is -14.8% (inactive); in test [2], -32.4% (inactive); in test [4] it was 24% (inactive); in test [9] it was 38.4% (inactive). For the same compound, in [2], the nuclei count came to 98.4%. In addition, the z-score is 0.218 in [3] (setting [10]), -0.0554 in [3] (setting [11]) and -0.749 in test [3] (setting [12]). Further, the fluorescence slope in test [5] was -0.48 (inactive); in test [7] it was 0.00589 (inactive). The NADPH fluorescence slope in test [6] was 2.3e-05 (inactive). The outcome in test [8] was inactive.

On to `COCCCn1cnc2c(c1=O)c1nc3ccccc3nc1n2CCc1ccccc1`, for which, in test [1], the cell count turned out to be 607. For the same compound, the inhibition was -6.7% (inactive) in test [1], 10.3% (inactive) in [2], 1.63% (inactive) in test [4] and 12.1% (inactive) in [9]. For the same compound, the nuclei count in [2] turned out to be 115%. Besides, the z-score is -3.3 in test [3] (setting [10]), 0.876 in test [3] (setting [11]) and 0.579 in [3] (setting [12]). Moreover, the fluorescence slope in [5] is -0.492 (inactive); in test [7], 0.00438 (inactive). In [6], the NADPH fluorescence slope is -4.8e-05 (inactive). Besides, the compound was called inactive in [8].

With `O=C1C=C(O)CC(c2ccc(Cl)c(Cl)c2)C1` (stereo unspecified), the cell count in test [1] is 606. Also, the inhibition in test [1] is 4.8% (inactive); in [2] it was -56.5% (inactive); in test [4] it was 14.7% (inactive); in [9], -8.94% (inactive). Also, in test [2], the nuclei count is 115%. Further, the z-score in test [3] (setting [10]) came out at 0.34; in test [3] (setting [11]), 0.0724; in test [3] (setting [12]), 0.952. Moreover, the figures for the fluorescence slope in test [5] and in test [7] were -0.41 (inactive) and 0.00481 (inactive), respectively. In addition, the NADPH fluorescence slope in [6] is -4.9e-05 (inactive). Besides, in [8], the result was inactive.

As for `C[n+]1cccc(CNC(=O)/C=N/O)c1`, the cell count in test [1] was found to be 621. Besides, the inhibition in test [1] is -2.4% (inactive); in test [2], -126% (inactive); in test [4], 6.04% (inactive); in [9], -6.73% (inactive). In [2], this compound gave a nuclei count of 158%. In addition, the z-score in test [3] (setting [10]) is -2.05; in [3] (setting [11]), 3.02; in test [3] (setting [12]) it was 0.751. In addition, the fluorescence slope in test [5] was -0.47 (inactive); in [7], 0.00464 (inactive). Besides, the NADPH fluorescence slope in [6] is -3e-05 (inactive). For the same compound, the result in [8] was inactive.

For the compound `CCn1c(SCC(=O)NCc2ccco2)nnc1-c1ccc(N)cc1`, the cell count in test [1] was 669. Also, the inhibition is -1% (inactive) in [1], 19.4% (inactive) in test [2], -3.95% (inactive) in test [4] and 6.36% (inactive) in test [9]. This compound gave a nuclei count in test [2] of 189%. Moreover, the z-score in [3] (setting [10]) is -0.439; in [3] (setting [11]) it was 0.193; in test [3] (setting [12]) it was -0.177. Moreover, the fluorescence slope is -0.491 (inactive) in test [5] and 0.00557 (inactive) in [7]. The NADPH fluorescence slope in test [6] was -4.4e-05 (inactive). Moreover, in test [8], the call was inactive.

For `CC(C(=O)NC(=O)NCc1ccccc1)N1C(=O)c2ccccc2C1=O` (stereo unspecified), in test [1], the cell count stood at 655. Moreover, the inhibition in test [1] is 6.1% (inactive); in test [2], -28.7% (inactive); in [4], -11.4% (inactive); in test [9], -4.8% (inactive). In [2], this compound had a nuclei count of 94.9%. Moreover, the z-score is 0.127 in test [3] (setting [10]), 0.0595 in test [3] (setting [11]) and -0.687 in test [3] (setting [12]). Also, the results for the fluorescence slope in [5] and in test [7] were -0.461 (inactive) and 0.00457 (inactive), respectively. Further, the NADPH fluorescence slope in test [6] is -4.3e-05 (inactive). The compound was called inactive in test [8].

Regarding `CCOC(=O)CC(=O)CSc1nnc2sc3ccccc3n12`, in test [1], the cell count amounted to 493. Also, the inhibition in test [1] is -14.5% (inactive); in test [2], 27.3% (inactive); in [4], 3.97% (inactive); in [9], 6.97% (inactive). In [2], this compound showed a nuclei count of 174%. Further, the z-score in [3] (setting [10]) is 0.311; in test [3] (setting [11]), 0.752; in test [3] (setting [12]), -0.0836. Also, the fluorescence slope in [5] is -0.427 (inactive); in [7], 0.0062 (inactive). The NADPH fluorescence slope in [6] was -3e-05 (inactive). Further, in [8], the compound was called inactive.

For the origin of these results see PubChem BioAssay.
